Reference: paper PMC8273112 (ACS Infectious Diseases, 2021)
Structures can show the parent of a compound that is named as a salt. Where two headings read alike, the source gives them in different places.

Legend:
[1] = tested on: P. falciparum A6 (SB1-A6); experiment: SYBR Green growth inhibition assay, P. falciparum A6; format: cell-based, Plasmodium falciparum; details: read-out: IC50 A6, 72 h
In short: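 Asynchronous parasites grown in human erythrocytes in RPMI-1640 with HEPES, hypoxanthine and Albumax II under 5% O2/5% CO2/90% N2 at 37 °C. Test compound in 2-fold serial dilution from 20 μM, run in quadruplicate, at 2% hematocrit and 0.2% starting parasitemia for 72 h. SYBR Green I lysis dye added for ≥1 h in the dark. Fluorescence read at 497/520 nm, normalized to untreated wells and plotted against log concentration.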

[2] = tested on: P. falciparum strain Tm90–C2B; experiment: SYBR Green growth inhibition assay, P. falciparum Tm90-C2B; format: cell-based, Plasmodium falciparum; details: read-out: IC50 Tm90–C2B
In short: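 Human erythrocytes (≤28 days old), 2% hematocrit, asynchronous culture at 0.2% initial parasitemia, in RPMI-1640 with HEPES, hypoxanthine, glucose, glutamine and Albumax II. 2-fold serial dilution starting at 20 μM, quadruplicate. Incubated 72 h at 37 °C under 5% O2/5% CO2/90% N2. SYBR Green I dye-detergent added for at least 1 h in the dark; fluorescence read at 497/520 nm, normalized to untreated wells, plotted against log concentration.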

[3] = tested on: Plasmodium falciparum strain Dd2; experiment: SYBR Green growth inhibition assay, P. falciparum Dd2; format: cell-based
[4] = tested on: Plasmodium falciparum strain D6; experiment: SYBR Green growth inhibition assay, P. falciparum D6; format: cell-based; details: read-out: IC50 D6
HepG2 cells = experiment: HepG2 cytotoxicity assay; format: cell-based, human; details: read-out: IC50 cytotoxicity, 24 h drug, 24 h recovery
HepG2 cytotoxicity assay = format: cell-based, human; details: human, HepG2 cells
[5] = Murine microsomal stability; format: in vitro ADME; details: mouse, pooled murine liver microsomes
Plasmodium yoelii = experiment: Modified 4-day Peters test, murine malaria; format: in vivo, Plasmodium yoelii in mice
[6] = in-house derived mutant line resistant to respiratory antagonists
[7] = multidrug-resistant clinical isolate also resistant to atovaquone, 72 h
[8] = read-out: IC50 Dd2, multidrug-resistant P. falciparum strain Dd2, 72 h
[9] = P. falciparum pan-sensitive strain D6, 72 h, average of two to four determinations
[10] = Plasmodium falciparum, TM90, 72 h
[11] = Plasmodium falciparum, DD2, 72 h, read-out: IC50 Dd2
[12] = Plasmodium falciparum, D6, 72 h
[13] = oral gavage days 1–4, parasitemia day 5, mice

| Compound | IC50 [1, 6] | IC50 [2, 7] | IC50 [3, 8] | IC50 [4, 9] | IC50 (HepG2 cells) | also measured |
| --- | --- | --- | --- | --- | --- | --- |
| 2,2′-Bis[(4-carbonamidophenyl)methylene]carbonimidic Dihydrazide Hydrochloride [Compound 30] | 516 nM | 727 nM | 405 nM | 527 nM | 42000 nM |  |
| N=C(NN=Cc1ccc(-c2ccccc2)cc1)NN=Cc1ccc(-c2ccccc2)cc1 [Compound 26, 2,2′-Bis[(4-diphenyl)methylene]carbonimidic Dihydrazide Hydrochloride] | 33 nM | 71 nM | 87 nM | 15 nM | > 200000 nM |  |
| N=C(NN=Cc1ccc([N+](=O)[O-])cc1)NN=Cc1ccc([N+](=O)[O-])cc1 [Compound 27, 2,2′-Bis[(4-nitrophenyl)methylene]carbonimidic Dihydrazide Hydrochloride] |  |  |  |  |  | IC50 ([1]; Plasmodium falciparum): 85 nM; IC50 [2, 10]: 247 nM; IC50 [3, 11]: 198 nM; IC50 [4, 12]: 96 nM; IC50 at 24 h (HepG2 cytotoxicity assay): > 200000 nM |
| N=C(NN=Cc1cccc(-n2cnnn2)c1)NN=Cc1cccc(-n2cnnn2)c1 [Compound 34, 2,2′-Bis[(3-tetrazole-1-phenyl)methylene]carbonimidic Dihydrazide Hydrochloride] | 4790 nM | > 5000 nM | > 5000 nM | 1640 nM | 107000 nM |  |
| N=C(NN=Cc1ccc(O)cc1)NN=Cc1ccc(O)cc1 [Compound 25, 2,2′-Bis[(4-phenol)methylene]carbonimidic Dihydrazide Hydrochloride] | 278 nM | 286 nM | 240 nM | 143 nM | 39000 nM |  |
| N=C(NN=Cc1ccc(S(N)(=O)=O)cc1)NN=Cc1ccc(S(N)(=O)=O)cc1 [Compound 31, 2,2′-Bis[(4-sulphonamidophenyl)methylene]carbonimidic Dihydrazide Hydrochloride] | > 5000 nM | > 5000 nM | > 5000 nM | > 5000 nM | > 200000 nM |  |
| N=C(NN=Cc1ccc(C(=O)O)cc1)NN=Cc1ccc(C(=O)O)cc1 [Compound 29, 2,2′-Bis[(phenyl-4-carbonate)methylene]carbonimidic Dihydrazide Hydrochloride] | > 5000 nM | > 5000 nM | > 5000 nM | > 5000 nM | > 200000 nM |  |
| N=C(NN=Cc1ccc(-n2cnnn2)cc1)NN=Cc1ccc(-n2cnnn2)cc1 [Compound 35, 2,2′-Bis[(4-tetrazole-1-phenyl)methylene]carbonimidic Dihydrazide Hydrochloride] | > 5000 nM | > 5000 nM | > 5000 nM | 838 nM | > 200000 nM |  |
| O=C1C(O)=C([C@H]2CC[C@H](c3ccc(Cl)cc3)CC2)C(=O)c2ccccc21 [atovaquone, reference compound] |  |  |  |  |  | IC50 ([1]; Plasmodium falciparum): > 5000 nM; IC50 [2, 10]: > 5000 nM; IC50 [3, 11]: < 1 nM; IC50 [4, 12]: < 1 nM; IC50 at 24 h (HepG2 cytotoxicity assay): 72000 nM |
| N=C(NN=Cc1ccc2c(c1)OC(F)(F)O2)NN=Cc1ccc2c(c1)OC(F)(F)O2 [Compound 36, 2,2′-Bis{[4-(2,2-difluoro-2,3-dioxazolo)]phenyl}methylene]carbonimidic Dihydrazide Hydrochloride] | 235 nM | 905 nM | 800 nM | 250 nM | > 200000 nM |  |
| Cl.N#Cc1cccc(/C=N/NC(=N)N/N=C/c2cccc(C#N)c2)c1 [Compound 21, 2,2′-Bis[(3-cyanophenyl)methylene]carbonimidic Dihydrazide Hydrochloride] |  |  |  |  |  | IC50 ([1]; Plasmodium falciparum): 24 nM; IC50 [2, 10]: 31 nM; IC50 ([3]; Plasmodium falciparum, DD2, 48 h, read-out: IC50 Dd2, 48 h): 31 nM; IC50 [3, 11]: 20 nM; IC50 ([3]; Plasmodium falciparum, DD2, 72 h, read-out: IC50 Dd2, 72 h): 21 nM; IC50 ([3]; Plasmodium falciparum, DD2, 96 h, read-out: IC50 Dd2, 96 h): 22 nM; IC50 [4, 12]: 7 nM; CLint scaled at 1 μM ([5]; pH 7.4): 93.8 mL/min/kg; half-life at 1 μM ([5]; pH 7.4, murine microsomal stability, t1/2, 1 μM, 0.5 mg/mL protein, 37 °C, 1 h, NADPH): 58.2 min; P. yoelii ED50 (Plasmodium yoelii; [13]): 7.1 mg/kg/day; P. yoelii ED90 (Plasmodium yoelii; [13]): 9.4 mg/kg/day; P. yoelii NRD (nonrecrudescence dose, cure dose) (Plasmodium yoelii; oral gavage up to 25 mg/kg/day, no parasites at day 30): >25 mg/kg/day |
